From ChEMBL document CHEMBL1134370, “Pharmacophore analysis of the nuclear oxysterol receptor LXRalpha” (J Med Chem, 2001)

What was measured:
[1] = target: T1, Oxysterols receptor LXR-alpha (Homo sapiens, UniProt Q13133); assay: Concentration required for half maximal activity was calculated in human nuclear oxysterol receptor liver X receptor-alpha in LiSA.
T1 sequence (Q13133 whole entry): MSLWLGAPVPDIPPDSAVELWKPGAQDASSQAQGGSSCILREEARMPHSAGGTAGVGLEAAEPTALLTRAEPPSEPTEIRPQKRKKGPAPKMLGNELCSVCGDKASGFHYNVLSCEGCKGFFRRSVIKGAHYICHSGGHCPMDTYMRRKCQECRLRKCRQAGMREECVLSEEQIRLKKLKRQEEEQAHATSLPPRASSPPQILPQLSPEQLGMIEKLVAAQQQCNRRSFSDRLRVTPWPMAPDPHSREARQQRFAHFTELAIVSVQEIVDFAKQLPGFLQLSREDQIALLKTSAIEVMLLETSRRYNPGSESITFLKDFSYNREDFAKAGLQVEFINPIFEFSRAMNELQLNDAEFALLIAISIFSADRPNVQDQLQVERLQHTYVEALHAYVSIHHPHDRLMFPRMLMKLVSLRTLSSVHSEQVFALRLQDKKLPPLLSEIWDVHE
Outline: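 Human LXRα ligand-binding domain (aa 183-447) with His tag, expressed in E. coli, purified and biotinylated. Protein and biotinylated SRC1 peptide (aa 675-699) were pre-bound to streptavidin-APC and streptavidin-europium. The final mix (10 nM each) was read by TR-FRET at 665 nm after 2-4 h at room temperature. Compounds 1 nM-100 µM; EC50 from half-maximal fluorescence, n = 3, standard error.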

[2] = target: T2, Oxysterols receptor LXR-alpha (Homo sapiens) (UniProt Q13133); assay: Tested for its ability to activate Liver X receptor-alpha expressed as Relative efficacy determined by maximal increase in relative fluorescence in LiSA
T2 sequence (whole entry): T1 sequence (Q13133 whole entry)
Outline: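 Human LXRα ligand-binding domain (aa 183-447) with a His tag, expressed in E. coli, biotinylated and coupled to streptavidin-allophycocyanin. A biotinylated SRC1 peptide (aa 675-699) was coupled to streptavidin-europium. Final concentrations: 10 nM protein and peptide in pH 7.5 MOPS buffer, compound 1 nM–100 µM. Incubated 2-4 h at room temperature; time-resolved FRET read at 665 nm. Efficacy is the maximal fluorescence increase relative to 24(S),25-epoxycholesterol.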

[3] = target: T2, Oxysterols receptor LXR-alpha (Homo sapiens); assay: Tested for its ability to activate Liver X receptor-alpha expressed as Relative efficacy determined by maximal increase in relative fluorescence in LiSA by 100 uM
Outline: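 TR-FRET ligand-sensing assay of SRC1 peptide recruitment to biotinylated human LXRα LBD (aa 183-447, E. coli), 10 nM each in MOPS/NaF buffer pH 7.5. Run at room temperature for 2-4 h, read at 665 nm. Relative efficacy is the maximal increase in relative fluorescence compared with 24(S),25-epoxycholesterol. Compounds tested up to 100 µM.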

[4] = target: T1, Oxysterols receptor LXR-alpha; assay: Binding affinity towards LXR alpha receptor was determined in a competition binding assay

Compound | EC50 [1] [nM] | RE [2] | RE [3] | Ki [4] [nM]
CC(C)C(=O)CC[C@@H](C)[C@H]1CC[C@H]2[C@@H]3CC=C4C[C@@H](O)CC[C@]4(C)[C@H]3CC[C@]12C | 180 | 1.3 | – | –
CC(C)[C@@H](O)CC[C@@H](C)[C@H]1CC[C@H]2[C@@H]3CC=C4C[C@@H](O)CC[C@]4(C)[C@H]3CC[C@]12C | 130 | 1 | – | –
CC(C)[C@H](O)CC[C@@H](C)[C@H]1CC[C@H]2[C@@H]3CC=C4C[C@@H](O)CC[C@]4(C)[C@H]3CC[C@]12C | 220 | 0.85 | – | –
CC(C)CCC[C@](C)(O)[C@H]1CC[C@H]2[C@@H]3CC=C4C[C@@H](O)CC[C@]4(C)[C@H]3CC[C@@]21C | 470 | 1 | – | –
C[C@H](CC[C@H]1OC1(C)C)[C@H]1CC[C@H]2[C@@H]3CC=C4C[C@@H](O)CC[C@]4(C)[C@H]3CC[C@]12C | 670 | 1 | – | –
COC(=O)CC[C@@H](C)[C@H]1CC[C@H]2[C@@H]3CC=C4C[C@@H](O)CC[C@]4(C)[C@H]3CC[C@]12C | 105 | 1.1 | – | –
C[C@H](CNC(=O)N(C)C)[C@H]1CC[C@H]2[C@@H]3CC=C4C[C@@H](O)CC[C@]4(C)[C@H]3CC[C@]12C | – | < 0.1 | – | –
CC(C)C(=O)NC[C@@H](C)[C@H]1CC[C@H]2[C@@H]3CC=C4C[C@@H](O)CC[C@]4(C)[C@H]3CC[C@]12C | – | < 0.1 | – | –
CC(C)C[C@H](O)C[C@@H](C)[C@H]1CC[C@H]2[C@@H]3CC=C4C[C@@H](O)CC[C@]4(C)[C@H]3CC[C@]12C | 5900 | 0.7 | – | –
CC(C)CCC[C@@H](C)[C@H]1CC[C@H]2[C@@H]3CC=C4C[C@@H](O)CC[C@]4(C)[C@H]3CC[C@]12C | – | < 0.1 | – | –
C[C@H](CC[C@@H]1OC1(C)C)[C@H]1CC[C@H]2[C@@H]3CC=C4C[C@@H](O)CC[C@]4(C)[C@H]3CC[C@]12C [24(S),25-EPOXYCHOLESTEROL] | 460 | 1 | – | –
C[C@H](C[C@@H](CO)C(C)(C)O)[C@H]1CC[C@H]2[C@@H]3CC=C4C[C@@H](O)CC[C@]4(C)[C@H]3CC[C@]12C | – | < 0.1 | – | –
CC(C)CC[C@H](O)[C@@H](C)[C@H]1CC[C@H]2[C@@H]3CC=C4C[C@@H](O)CC[C@]4(C)[C@H]3CC[C@]12C | – | – | < 0.1 | 180
C[C@@H](CO)CCC[C@@H](C)[C@H]1CC[C@H]2[C@@H]3CC=C4C[C@@H](O)CC[C@]4(C)[C@H]3CC[C@]12C | 250 | 0.3 | – | –
C[C@H](CCC(=O)N(C)C)[C@H]1CC[C@H]2[C@@H]3CC=C4C[C@@H](O)CC[C@]4(C)[C@H]3CC[C@]12C | 170 | 1.4 | – | –
C[C@H](CCC(=O)O)[C@H]1CC[C@H]2[C@@H]3CC=C4C[C@@H](O)CC[C@]4(C)[C@H]3CC[C@]12C | 3000 | 0.2 | – | –
CNC(=O)CC[C@@H](C)[C@H]1CC[C@H]2[C@@H]3CC=C4C[C@@H](O)CC[C@]4(C)[C@H]3CC[C@]12C | 720 | 0.55 | – | –
C[C@H](CCCC(C)(C)O)[C@H]1CC[C@H]2[C@@H]3CC=C4C[C@@H](O)CC[C@]4(C)[C@H]3CC[C@]12C | 1160 | 0.35 | – | –
CC(C)C[C@@H](O)C[C@@H](C)[C@H]1CC[C@H]2[C@@H]3CC=C4C[C@@H](O)CC[C@]4(C)[C@H]3CC[C@]12C | – | < 0.1 | – | –
CC(C)CC[C@@H](O)[C@@H](C)[C@H]1CC[C@H]2[C@@H]3CC=C4C[C@@H](O)CC[C@]4(C)[C@H]3CC[C@]12C [22(R)-HYDROXYCHOLESTEROL] | 325 | 0.85 | – | –
